The subject of data set [1] is Escherichia coli. Description: Antibacterial activity against Escherichia coli NCIM2065 at 10 mg after 24 to 48 hrs by agar well diffusion method. The format is functional. Particulars: read-out: DIZ. In a few lines: (§1)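 Cut-plug well assay: each well filled with 10 mg of powdered compound. Bacteria were on nutrient agar (peptone, beef extract, NaCl) at pH 7, and yeasts on Sabouraud agar (glucose, peptone) at pH 6.0. Plates were incubated at 30 °C for 24–48 h, and inhibition zone diameters were measured in triplicate.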

The subject of data set [2] is Candida albicans. Description: Antifungal activity against Candida albicans after 24 to 48 hrs by agar disc diffusion method. In kind it is functional. In a few lines:
(§2)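 Filter-paper discs (5 mm) were impregnated with compound in DMSO at […]. Nutrient agar was seeded with 100 µL inoculum: 5 × 10^5 for bacteria, 4 × 10^4 for yeasts. Controls were ciprofloxacin discs for bacteria, amphotericin B discs for yeasts, and DMSO blanks. Plates were held at 37 °C for 24–48 h; zone diameter (mm) given as triplicate mean ± SD.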
(A growth-free zone around the sample is the usual read-out of agar diffusion tests.)

A further data set has as its system HepG2. Briefly: Cytotoxicity against human HepG2 cells after 72 hrs by sulforhodamine B assay. Particulars: HepG2, 72 h. The format is functional, cell-based.
Data set [3] has as its system Saccharomyces cerevisiae. Description: Antifungal activity against Saccharomyces cerevisiae after 24 to 48 hrs by agar disc diffusion method. In kind it is functional. In a few lines:
as §2

Data set [4] concerns Staphylococcus aureus. Description: Antibacterial activity against Staphylococcus aureus ATCC 25292 after 24 to 48 hrs by agar disc diffusion method. In kind it is functional. In a few lines: as §2
The nature of data set [5]: Ratio of IC50 for human MCF7 cells to LD50 for Artemia salina.
Data set [6] has as its system Staphylococcus aureus. Description: Antibacterial activity against Staphylococcus aureus ATCC 25292 at 10 mg after 24 to 48 hrs by agar well diffusion method. As to conditions: read-out: DIZ. The format is functional. The essentials: as §1
The next data set relates to MCF7. Briefly: Cytotoxicity against human MCF7 cells after 72 hrs by sulforhodamine B assay. As to conditions: MCF7, 72 h. In kind it is functional, cell-based.
Data set [7] deals with Saccharomyces cerevisiae. Briefly: Antifungal activity against Saccharomyces cerevisiae at 10 mg after 24 to 48 hrs by agar well diffusion method. In kind it is functional. As to conditions: read-out: DIZ. The essentials: as §1
The test system of data set [8] is Escherichia coli. Briefly: Antibacterial activity against Escherichia coli NCIM2065 after 24 to 48 hrs by agar disc diffusion method. The format is functional. In a few lines: as §2
A short description of data set [9]: Toxicity in Artemia salina assessed as mortality at 1000 ug/mL after 72 hrs. In kind it is organism-based. As to conditions: in vivo, read-out: Activity. The essentials:
(§3)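 Artemia salina larvae, 20 per 5 mL saline vial, were exposed to compound at […]. Three replicates were run per concentration. Living larvae were counted after 72 h, with data as mean ± SD.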

A short description of data set [10]: Toxicity in Artemia salina assessed as mortality after 72 hrs. The format is organism-based. As to conditions: in vivo, read-out: LD50. The essentials:
as §3

In data set [11] the test system is Candida albicans. Description: Antifungal activity against Candida albicans at 10 mg after 24 to 48 hrs by agar well diffusion method. The format is functional. Particulars: read-out: DIZ. The essentials: as §1
A short description of data set [12]: Ratio of IC50 for human HepG2 cells to LD50 for Artemia salina.
The nature of data set [13]: (§4) Toxicity in Artemia salina assessed as mortality at 100 ug/mL after 72 hrs. Particulars: in vivo, read-out: Activity. In kind it is organism-based. In a few lines: as §3
Data set [14] has as its system Bacillus subtilis. Briefly: Antibacterial activity against Bacillus subtilis PC1219 at 10 mg after 24 to 48 hrs by agar well diffusion method. In kind it is functional. Particulars: read-out: DIZ. The essentials: as §1
Data set [15] deals with Bacillus subtilis. Briefly: Antibacterial activity against Bacillus subtilis PC1219 after 24 to 48 hrs by agar disc diffusion method. The format is functional. The essentials: as §2
In the next data set the test system is Artemia salina. The description is as §4. In kind it is organism-based. As to conditions: in vivo, 72 h. The essentials:
as §3

Structures are written as SMILES. Converted amounts (≈) assume the structure as drawn.

Broadly, the MIC is the least concentration at which growth counts as inhibited. High values mean a less susceptible organism, low ones a more susceptible organism. Usually IC50 stands for the concentration needed to halve the response being measured. Read a high IC50 as weaker potency.

For `CC(Nc1ccc(Cl)cc1)(c1cccnc1)P(=O)(Oc1ccccc1)Oc1ccccc1` (centres undefined), the zone of inhibition at 10000 µg/disc with Escherichia coli [1] is 20 mm; in the data set on Staphylococcus aureus [6], 21 mm; in the data set on Saccharomyces cerevisiae [7], 23 mm; with Candida albicans [11], 23 mm; with Bacillus subtilis [14], 25 mm. Further, the minimum inhibitory concentration (MIC) against Candida albicans [2], against Saccharomyces cerevisiae [3], against Staphylococcus aureus [4], in the data set with Escherichia coli [8] and against Bacillus subtilis [15] was 10 µg/mL (≈ 21.5 µM) in each case. The 50% inhibitory concentration (IC50) was found to be 15.8 µg/mL (≈ 34 µM) in the data set with HepG2 and 17.6 µg/mL (≈ 37.9 µM) in the data set with MCF7. Further, the results for the Ratio in [5] and in data set [12] were 0.463 and 0.415, respectively. Besides, the mortality at 72 h, 1000 ug/mL in [9] came out at 100%. Moreover, the LC50 at 72 h in data set [10] turned out to be 38 µg/mL (≈ 81.7 µM). Besides, the mortality at 72 h, 100 ug/mL in [13] is 15%.

With `CC(Nc1ccccc1)(c1cccnc1)P(=O)(Oc1ccccc1)Oc1ccccc1` (centres undefined), the zone of inhibition at 10000 µg/disc in the data set with Escherichia coli [1] is 13 mm; in the data set on Staphylococcus aureus [6], 12 mm; in the data set with Saccharomyces cerevisiae [7], 14 mm; in the data set with Candida albicans [11], 13 mm; in the data set with Bacillus subtilis [14], 15 mm. Also, the minimum inhibitory concentration (MIC) with Candida albicans [2] came out at 10 µg/mL (≈ 23.2 µM); against Saccharomyces cerevisiae [3], 10 µg/mL (≈ 23.2 µM); against Staphylococcus aureus [4], 10 µg/mL (≈ 23.2 µM); in the data set with Escherichia coli [8], 100 µg/mL (≈ 232 µM); in the data set with Bacillus subtilis [15], 10 µg/mL (≈ 23.2 µM). Moreover, the IC50 with HepG2 is 17.3 µg/mL (≈ 40.2 µM); in the data set on MCF7, 18.2 µg/mL (≈ 42.3 µM). Also, the Ratio in data set [5] turned out to be 0.02; in data set [12], 0.019. In data set [9], the mortality at 72 h, 1000 ug/mL stood at 60%. Moreover, the LC50 at 72 h in data set [10] is 915 µg/mL (≈ 2130 µM). In the data set on Artemia salina, the Activity entry is “Non-toxic”.

Regarding `Cc1ccc(NC(C)(c2cccnc2)P(=O)(Oc2ccccc2)Oc2ccccc2)cc1` (centres undefined), the zone of inhibition at 10000 µg/disc in the data set on Escherichia coli [1] turned out to be 22 mm; in the data set on Staphylococcus aureus [6], 19 mm; in the data set on Saccharomyces cerevisiae [7], 16 mm; in the data set with Candida albicans [11], 17 mm; in the data set on Bacillus subtilis [14], 15 mm. The MIC was 10 µg/mL (≈ 22.5 µM) in the data set with Candida albicans [2]; 10 µg/mL (≈ 22.5 µM) in the data set on Saccharomyces cerevisiae [3]; 50 µg/mL (≈ 112 µM) against Staphylococcus aureus [4]; 10 µg/mL (≈ 22.5 µM) with Escherichia coli [8]; 10 µg/mL (≈ 22.5 µM) with Bacillus subtilis [15]. For the same compound, the IC50 in the data set on HepG2 was 13.3 µg/mL (≈ 29.9 µM); in the data set on MCF7, 20.2 µg/mL (≈ 45.4 µM). Also, the Ratio is listed as 0.243 in data set [5] and 0.16 in data set [12]. Besides, the mortality at 72 h, 1000 ug/mL in data set [9] came out at 10%. Moreover, the LC50 at 72 h in data set [10] amounted to 83 µg/mL (≈ 187 µM).

As for `CC(Nc1ccc(O)cc1)(c1cccnc1)P(=O)(Oc1ccccc1)Oc1ccccc1` (centres undefined), the zone of inhibition at 10000 µg/disc amounted to 20 mm in the data set on Escherichia coli [1]; 21 mm in the data set on Staphylococcus aureus [6]; 16 mm in the data set on Saccharomyces cerevisiae [7]; 15 mm in the data set with Candida albicans [11]; 20 mm in the data set with Bacillus subtilis [14]. In addition, the MIC in the data set on Candida albicans [2], with Saccharomyces cerevisiae [3], in the data set on Staphylococcus aureus [4], against Escherichia coli [8] and in the data set with Bacillus subtilis [15] was 10 µg/mL (≈ 22.4 µM) each time. Besides, the figures for the IC50 in the data set with HepG2 and in the data set with MCF7 were 17.1 µg/mL (≈ 38.3 µM) and 19.6 µg/mL (≈ 43.9 µM), respectively. Moreover, the Ratio in [5] was determined as 0.02; in data set [12], 0.017. For the same compound, the mortality at 72 h, 1000 ug/mL in data set [9] is 60%. In data set [10], the LC50 at 72 h was determined as 1000 µg/mL (≈ 2240 µM). Moreover, the Activity result in the data set with Artemia salina is given as “Non-toxic”.

For `CC(NNc1ccccc1)(c1cccnc1)P(=O)(Oc1ccccc1)Oc1ccccc1` (centres undefined), the zone of inhibition at 10000 µg/disc amounted to 32 mm in the data set with Escherichia coli [1]; 28 mm with Staphylococcus aureus [6]; 27 mm in the data set with Saccharomyces cerevisiae [7]; 26 mm in the data set with Candida albicans [11]; 26 mm in the data set on Bacillus subtilis [14]. The MIC in the data set with Candida albicans [2], against Saccharomyces cerevisiae [3], against Staphylococcus aureus [4], against Escherichia coli [8] and against Bacillus subtilis [15] was 10 µg/mL (≈ 22.4 µM) each time. The IC50 came to 17.6 µg/mL (≈ 39.5 µM) in the data set on HepG2 and 19.4 µg/mL (≈ 43.6 µM) in the data set on MCF7. The Ratio was found to be 0.023 in data set [5] and 0.02 in [12]. In addition, in [9], the mortality at 72 h, 1000 ug/mL stood at 60%. Also, the LC50 at 72 h in data set [10] was 843 µg/mL (≈ 1890 µM). For the same compound, the Activity result in the data set on Artemia salina is “Non-toxic”.

Consider `C[C@@H]1[C@H](O)[C@@H](C)/C=C/C=C/C=C/C=C/C=C/C=C/C=C/[C@H](O[C@@H]2O[C@H](C)[C@@H](O)[C@H](N)[C@@H]2O)C[C@@H]2O[C@](O)(C[C@@H](O)C[C@@H](O)[C@H](O)CC[C@@H](O)C[C@@H](O)CC(=O)O[C@H]1C)C[C@H](O)[C@H]2C(=O)O` [AMPHOTERICIN B], for which the MIC against Candida albicans [2] and against Saccharomyces cerevisiae [3] was 15 µg/mL (≈ 16.2 µM) in each case.

Take `O=C(O)c1cn(C2CC2)c2cc(N3CCNCC3)c(F)cc2c1=O` [CIPROFLOXACIN]: the minimum inhibitory concentration (MIC) against Staphylococcus aureus [4], against Escherichia coli [8] and with Bacillus subtilis [15] was 5 µg/mL (≈ 15.1 µM) each time.
